Screens from PubChem BioAssay.
sEH activator = soluble epoxide hydrolase (human) activation; purified human sEH enzymatic activity, activator screen; activation, % at 2 µM; 0.04% of 91,000 active; AID 717; in the data active means activation above about 37%
Smad3 FoxH1 inh = Smad3 (human) transcription factor binding inhibition. inhibition, % at 25 µM. P84022. AID 630. TR-FRET Smad3/Dy647-FoxH1 peptide binding, europium anti-His. 0.29% of 88,000 active;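 active means compounds that reduce the energy-transfer binding signal between the protein and its labelled peptide by more than half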;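 further: 0% = Smad3 plus labelled peptide maximal FRET and 100% = peptide-only background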
Target sequence (P84022 whole entry, looked up): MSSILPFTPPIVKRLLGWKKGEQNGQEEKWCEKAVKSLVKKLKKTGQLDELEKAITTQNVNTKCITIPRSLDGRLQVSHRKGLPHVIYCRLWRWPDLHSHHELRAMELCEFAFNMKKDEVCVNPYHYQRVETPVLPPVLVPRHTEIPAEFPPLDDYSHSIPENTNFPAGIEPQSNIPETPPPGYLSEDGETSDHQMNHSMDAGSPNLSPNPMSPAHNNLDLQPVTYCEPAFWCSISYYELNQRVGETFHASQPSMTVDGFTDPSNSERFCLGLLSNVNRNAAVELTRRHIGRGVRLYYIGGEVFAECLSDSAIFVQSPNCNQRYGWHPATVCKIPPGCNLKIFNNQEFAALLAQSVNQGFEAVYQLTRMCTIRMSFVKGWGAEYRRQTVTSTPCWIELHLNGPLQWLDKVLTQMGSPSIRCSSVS
Mac1 fbg enh = enhancers of human CD11b/CD18 binding to fibrinogen; 0.07% of 93,000 active; activation, % at 10 µM; AID 1499; P05107+P11215; K562 CD11b/CD18 adhesion to fibrinogen, ATPlite luminescence;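 active means 10 µM primary screen giving 50% or more activity, confirmed by 40% or more on retest at that dose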
sEH inhibitor = inhibitors of human soluble epoxide hydrolase; AID 707; recombinant human sEH enzymatic activity assay; P34913; 0.34% of 91,000 active; inhibition, % at 2 µM; in the data active means inhibition above about 80%
HIV Rev-RRE inh = HIV Rev-RRE protein-RNA interaction inhibition; P05866; Rev peptide-RRE RNA binding, FRET; inhibition, % at 8 µM; AID 704; 0.79% of 97,000 active;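 active means inhibition above the screen-wide mean plus 3 SD, cut at about 35% in these data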;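 further: 0% = median DMSO wells and 100% = median Neomycin B control wells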
Target sequence (P05866 whole entry, looked up): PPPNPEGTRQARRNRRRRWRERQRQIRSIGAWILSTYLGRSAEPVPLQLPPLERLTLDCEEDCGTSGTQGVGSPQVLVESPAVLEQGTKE
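Test system – labelled RRE RNA duplex and labelled Rev peptide · Reagent – labelled Rev peptide · Doses – one concentration, 8 µM nominal · Incubation – 5 + 15 min at 25 °C · Signal – FRET fluorescence readout · Read-out basis – % inhibition of FRET ratio versus controls · Control set – DMSO wells as 0% and neomycin B wells as 100% inhibition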
CD11b adhes inh = blocks human CD11b/CD18 adhesion to fibrinogen; 0.54% of 93,000 active; K562 CD11b/CD18 adhesion to fibrinogen, ATPlite luminescence; Mn2+ added to activate the integrin; P05107+P11215; inhibition, % at 10 µM;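 active means primary inhibition of 50% or more at 10 µM, then 40% or more on retest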
Numbers without * were called inactive; / = no result given; [ ] = dose if it differs, or a comment. An excerpt weighted towards active compounds, which were near 1.6% of everything screened.

SMILES | sEH activator | Smad3 FoxH1 inh | Mac1 fbg enh | sEH inhibitor | HIV Rev-RRE inh | CD11b adhes inh
Oc1csc(Cc2nc(-c3ccc4ccccc4c3)cs2)n1 | -11.0 | / | 15.4 | 11.9 | 6.7 | -0.7
COc1cc(/C=C2\SC(N)=NC2=O)ccc1OCC(=O)Nc1ccc(C)cc1 | / | / | 65.2 | / | / | 12.8
Cc1nnc(NC(=O)c2sc3ccccc3c2Cl)s1 | -5.8 | 15.0 | -5.1 | 6.4 | -0.5 | 69.9*
CC1(C)CC(=O)C2=C(C1)N=c1s/c(=C/c3ccc(F)c(F)c3)c(=O)n1C2c1ccc(F)cc1 (configuration not stated) | 37.1* | / | -6.7 | -33.4 | 11.2 | -3.2
O=c1[nH]c2[nH]c(=S)[nH]c(=S)c2[nH]1 | / | 67.7* | / | / | / | /
CC1=NN2C(=N)/C(=C\c3ccc(SCc4ccccc4)o3)C(=O)N=C2S1 | -7.1 | 4.7 | 4.3 | 9.8 | 21.3 | 3.9
O=c1cc(C(F)(F)F)nc(-n2[nH]c3c(c2=O)CCCC3)[nH]1 | -0.7 | / | / | 1.8 | 66.7* | /
COc1cc(/C=C2/SC(=S)NC2=O)ccc1OS(=O)(=O)c1ccc(C)cc1 | / | / | -4.7 | / | / | 91.9*
Oc1csc(Cc2nc(-c3ccc(-c4ccccc4)cc3)cs2)n1 | 11.7 | / | 161.0* | -10.6 | 11.2 | -1.6
O=[N+]([O-])c1cc(/C=N\Nc2nccs2)ccc1O | 2.3 | 77.8* | 44.8 | -1.4 | -5.2 | -13.6
N#C/C(=C(/O)C(=O)O)c1ccc(-c2cccc3ccccc23)cc1 | / | 2.5 | / | / | / | /
O=C(NCC(c1cccs1)N1CCOCC1)c1ccc(Br)o1 (configuration not stated) | -11.7 | -3.5 | -8.7 | 10.0 | -2.7 | -0.9
CCCOc1ccc(N2C(=O)CC(NCc3cccs3)C2=O)cc1 (configuration not stated) | 4.3 | 3.9 | / | -1.0 | 6.8 | /
CN(C)S(=O)(=O)c1cccc(NC(=S)Nc2cc(Cl)cc(Cl)c2)c1 | -11.2 | / | -6.5 | 12.4 | 1.2 | 100.5*
Oc1ccc(N=Nc2cccc(Cl)c2)cc1C=Nc1ccc(N2CCOCC2)cc1 | / | / | 74.2 | / | / | 0.3
O=C(C1=C(O)C(=O)N(c2ncccn2)C1c1cccc(Cl)c1)c1ccco1 (configuration not stated) | 6.2 | 10.4 | -1.3 | -4.2 | 36.2* | 10.6
O=C(CCCOc1ccc(Cl)cc1Cl)N/N=C\C1CCCCC1 | -98.5 | / | 3.3 | 98.6* | 12.8 | -10.8
Cc1cccc(N/C=C/c2onc(C)c2[N+](=O)[O-])c1 | -11.9 | 4.8 | 33.5 | 12.8 | 95.1*[fluorescence artefact?] | -2.9
C[N+](C)(C)c1ccc([C@H](N)C(=O)O)cc1 | / | -0.7 | / | / | / | /
Cc1ccc(S(=O)(=O)C(C#N)c2nc3ccccc3nc2N2CC(C)OC(C)C2)cc1C (configuration not stated) | 0.4 | 2.8 | -8.7 | -3.4 | 9.2 | 89.6*
Cc1cn([C@@H]2C[C@H](N=[N+]=[N-])[C@H](CO)O2)c(=O)[nH]c1=O | / | -4.0 | / | / | / | /
CCOC(=O)c1c(C)c(C(=O)NCc2ccccn2)c(C)n1CC | / | -9.5 | 6.4 | / | / | -21.9
COC(=O)c1cc[n+](CC(=O)c2ccccc2)cc1 | -7.8 | / | -1.5 | 10.5 | 1.6 | -3.5
CCc1ccc(OCC(=O)NC(NC(=S)Nc2ccc(C)cc2C)C(Cl)(Cl)Cl)cc1 (configuration not stated) | 4.3 | / | 50.0* | -1.1 | 1.3 | -3.8
NNC(=O)CCSc1ccccc1 | / | 6.3 | / | / | / | /
SMILES | sEH activator | Smad3 FoxH1 inh | Mac1 fbg enh | sEH inhibitor | HIV Rev-RRE inh | CD11b adhes inh
CCN1C=C(Cc2ccccc2C)C2=C(C1)C(c1ccccc1C)C(C#N)=C(N)O2 (configuration not stated) | -9.0 | / | -0.7 | 7.5 | 14.2 | 6.4
CC(C)c1ccc(/C(C(=O)O)=C(\O)C(=O)O)cc1 | / | 14.5 | / | / | / | /
O=C(C1=C(O)C(=O)N(c2ncccn2)C1c1ccc(Cl)c(Cl)c1)c1ccco1 (configuration not stated) | / | -7.0 | -1.9 | / | 51.3* | -2.3
CC(=O)Nc1nc(=S)ss1 | -2.5 | 0.4 | -3.0 | 1.7 | 11.8 | 9.3
CC(=O)O[C@H]1CC[C@@]2(C)C(=CC[C@@H]3[C@H]4CC[C@@H]([C@H](C)C(=O)O)[C@]4(C)CC[C@H]32)C1 | / | 52.4* | / | / | / | /
CC(CC(=O)O)(CC(=O)O)C(=O)O | / | 3.8 | / | / | / | /
O=c1oc2ccccc2c(Nc2cccc(O)c2)c1[N+](=O)[O-] | 12.3 | 17.8 | -1.4 | -11.5 | 25.4 | 1.8
Cc1ccc(CCCC(=O)O)cc1C | / | -6.8 | / | / | / | /
Cc1sc2ccccc2[n+]1CCC(=O)O | / | 72.5* | / | / | / | /
COc1ccc(C2=CC(c3c(C)nn(-c4ccccc4)c3Cl)n3nnnc3N2)cc1OC (configuration not stated) | -1.9 | 3.3 | 0.1 | 1.4 | 50.9* | 28.1
COc1cccc(OCC(O)CN2CCC(C)CC2)c1 (configuration not stated) | -6.3 | / | 0.6 | 6.3 | 7.4 | 17.1
CCOCCCn1c(SCC(=O)NCc2ccco2)nc2c(sc3ccccc32)c1=O | 4.3 | 7.9 | -0.5 | -7.1 | 7.2 | 56.0*
COc1ccc(CNC(=O)C2CCC(CNS(=O)(=O)c3cccc4nsnc34)CC2)cc1 (configuration not stated) | -95.3 | -5.0 | 2.4 | 95.2* | 5.1 | -2.8
Clc1ccc(CSCCc2ccncc2)cc1Cl | / | 5.9 | / | / | / | /
Oc1ccc2ccccc2c1C=Nc1ccc(N2CCOCC2)cc1 | 3.4 | -0.5 | -0.5 | -5.8 | 71.8*[fluorescence artefact?] | -5.5
CCOC(=O)N1CCC2(CC1)C(C#N)=C(N)Oc1c2sc2nc(C)cc(C)c12 | 1.1 | -9.2 | -2.2 | 1.3 | 17.8 | -3.5
O=C1CCN2C=Nc3cccc4ccc1c2c34 | 14.6 | / | -1.1 | -16.1 | 129.7*[fluorescence artefact?] | 11.6
CN(C)S(=O)(=O)c1cccc(NC(=O)c2cc3ccccc3o2)c1 | 8.1 | / | -7.3 | -9.0 | -3.3 | 10.7
Cc1cccc(CSc2nc3c(cc2C#N)CCC3)c1 | 3.3 | 57.6*[fluorescence artefact?] | / | 0.0 | 4.6 | /
COc1ccc2nc3sc(C(=O)NCc4cccs4)c(N)c3cc2c1 | -11.3 | 10.3 | 31.6 | 11.5 | 39.7* | 0.7
CCO/C(C)=C1\C(=O)N(CC)c2ccccc21 | 7.8 | -6.1 | 3.1 | -7.9 | 2.4 | -6.2
CCOC(=O)C1=C(O)/C(=C/c2ccc(C)o2)SC1=NC(=O)c1ccccc1C | 5.3 | 3.0 | / | -4.2 | 68.5* | /
O=C(N[C@@H](Cc1ccccc1)C(=O)NC1CCCCC1)c1ccco1 | -50.2 | / | -0.5 | 49.3 | 6.2 | -14.6
Clc1cccc(Cl)c1/C=N\Nc1nccs1 | 6.0 | / | / | -8.2 | -3.1 | /
CCCN1CCC2(CC1)C(C#N)=C(N)Oc1c2sc2nc(C)cc(C)c12 | 12.0 | / | -2.5 | -8.4 | 50.1* | 10.0
